Test [1] deals with A549. As to the kind of experiment: Cytotoxicity against human A549 cells after 48 hrs by MTT assay. The class given is functional, cell-based. The conditions noted are these: A549, 48 h. In a few lines:
(§1)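 Cells were exposed to drug for 48 h at seven ten-fold dilutions down to 0.1 nM. MTT in RPMI-1640 was then added for a further 4 h at 37 °C. Formazan was dissolved in DMSO and absorbance read at 570 nm after 5 min. Each run was done in triplicate. IC₅₀ is given as mean ± SD of three independent experiments.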
A general note: Tetrazolium assays rely on reduction of a dye to a coloured formazan, in cell work by metabolically active cells.

A further test concerns SK-OV-3. As to the kind of experiment: Cytotoxicity against human SKOV3 cells after 48 hrs by MTT assay. The class given is functional, cell-based. To be noted: SK-OV-3, 48 h. In short, it runs like this:
as §1

Test [2] concerns A549. As to the kind of experiment: Ratio of docetaxel IC50 to compound IC50 for human A549 cells. The test is classed as functional.
Test [3] has as its system A549. As to the kind of experiment: Ratio of taxol IC50 to compound IC50 for human A549 cells. The test is classed as functional.

For orientation: IC50 means the concentration that inhibits the measured activity by half. Lower therefore signals greater potency. Consider `CC(=O)O[C@@]12CO[C@@H]1C[C@H](O)[C@@]1(C)C(=O)[C@H](O)C3=C(C)[C@@H](OC(=O)[C@H](O)[C@@H](NC(=O)O[C@H](C)C(C)C)c4ccccc4)C[C@@](O)([C@@H](OC(=O)c4ccccc4)[C@H]21)C3(C)C`, for which the IC50 is 35 nM in the test on A549 [1] and 13 nM in the test with SK-OV-3.
For the compound `CC(=O)O[C@@]12CO[C@@H]1C[C@H](O)[C@@]1(C)C(=O)[C@H](O)C3=C(C)[C@@H](OC(=O)[C@H](O)[C@@H](NC(=O)O[C@@H](C)C(C)C)c4ccccc4)C[C@@](O)([C@@H](OC(=O)c4ccccc4)[C@H]21)C3(C)C`, the IC50 with A549 [1] amounted to 60 nM; in the test on SK-OV-3 it was 17 nM.
Consider `CC[C@@H](C)OC(=O)N[C@@H](c1ccccc1)[C@@H](O)C(=O)O[C@H]1C[C@@]2(O)[C@@H](OC(=O)c3ccccc3)[C@@H]3[C@]4(OC(C)=O)CO[C@@H]4C[C@H](O)[C@@]3(C)C(=O)[C@H](O)C(=C1C)C2(C)C`, for which the IC50 with A549 [1] is 18 nM; in the test on SK-OV-3, 13 nM.
Taken in the same sequence, the figures for `CC[C@H](C)OC(=O)N[C@@H](c1ccccc1)[C@@H](O)C(=O)O[C@H]1C[C@@]2(O)[C@@H](OC(=O)c3ccccc3)[C@@H]3[C@]4(OC(C)=O)CO[C@@H]4C[C@H](O)[C@@]3(C)C(=O)[C@H](O)C(=C1C)C2(C)C` were 40 nM and 27 nM.
Regarding `CCC(C)(C)OC(=O)N[C@@H](c1ccccc1)[C@@H](O)C(=O)O[C@H]1C[C@@]2(O)[C@@H](OC(=O)c3ccccc3)[C@@H]3[C@]4(OC(C)=O)CO[C@@H]4C[C@H](O)[C@@]3(C)C(=O)[C@H](O)C(=C1C)C2(C)C`, the IC50 was found to be 13 nM in the test with A549 [1] and 5.9 nM with SK-OV-3. For the same compound, the “Ratio IC50” value in the test with A549 [2] and in the test with A549 [3] was above 65 in each case.
For the compound `CCCC(C)(C)OC(=O)N[C@@H](c1ccccc1)[C@@H](O)C(=O)O[C@H]1C[C@@]2(O)[C@@H](OC(=O)c3ccccc3)[C@@H]3[C@]4(OC(C)=O)CO[C@@H]4C[C@H](O)[C@@]3(C)C(=O)[C@H](O)C(=C1C)C2(C)C`, the IC50 in the test with A549 [1] was 10 nM; with SK-OV-3 it was 2.9 nM. For the same compound, the “Ratio IC50” value with A549 [2] and in the test with A549 [3] was above 65 in each case.
Consider `CC(=O)O[C@@]12CO[C@@H]1C[C@H](O)[C@@]1(C)C(=O)[C@H](O)C3=C(C)[C@@H](OC(=O)[C@H](O)[C@@H](NC(=O)OC(C)(C)C(C)C)c4ccccc4)C[C@@](O)([C@@H](OC(=O)c4ccccc4)[C@H]21)C3(C)C`, for which the IC50 in the test on A549 [1] amounted to 12 nM; in the test on SK-OV-3 it was 2.7 nM. Moreover, the “Ratio IC50” value with A549 [2] and in the test on A549 [3] was above 65 in each case.
As to `CC(=O)O[C@@]12CO[C@@H]1C[C@H](O)[C@@]1(C)C(=O)[C@H](O)C3=C(C)[C@@H](OC(=O)[C@H](O)[C@@H](NC(=O)OC(C)(C)CF)c4ccccc4)C[C@@](O)([C@@H](OC(=O)c4ccccc4)[C@H]21)C3(C)C`, 140 nM corresponded to half-maximal inhibition in the test on A549 [1] (IC50).
Consider `CC(=O)O[C@@]12CO[C@@H]1C[C@H](O)[C@@]1(C)C(=O)[C@H](O)C3=C(C)[C@@H](OC(=O)[C@H](O)[C@@H](NC(=O)OC(C)C(C)C)c4ccccc4)C[C@@](O)([C@@H](OC(=O)c4ccccc4)[C@H]21)C3(C)C` (mixture of isomers), for which the IC50 in the test on A549 [1] was determined as 47 nM; in the test on SK-OV-3 it was 16 nM.
In the case of `CCC(C)OC(=O)N[C@@H](c1ccccc1)[C@@H](O)C(=O)O[C@H]1C[C@@]2(O)[C@@H](OC(=O)c3ccccc3)[C@@H]3[C@]4(OC(C)=O)CO[C@@H]4C[C@H](O)[C@@]3(C)C(=O)[C@H](O)C(=C1C)C2(C)C` (mixture of isomers), the IC50 in the test with A549 [1] was 30 nM; with SK-OV-3, 22 nM.
On to `CC(=O)O[C@@]12CO[C@@H]1C[C@H](O)[C@@]1(C)C(=O)[C@H](O)C3=C(C)[C@@H](OC(=O)[C@H](O)[C@@H](NC(=O)OC(C)(C)C)c4ccccc4)C[C@@](O)([C@@H](OC(=O)c4ccccc4)[C@H]21)C3(C)C` [DOCETAXEL], for which the results for the IC50 with A549 [1] and in the test on SK-OV-3 were 850 nM and 5 nM, respectively.
Take `CC(=O)O[C@H]1C(=O)[C@@]2(C)[C@H]([C@H](OC(=O)c3ccccc3)[C@]3(O)C[C@H](OC(=O)[C@H](O)[C@@H](NC(=O)c4ccccc4)c4ccccc4)C(C)=C1C3(C)C)[C@]1(OC(C)=O)CO[C@@H]1C[C@@H]2O` [PACLITAXEL]: the IC50 turned out to be 930 nM in the test on A549 [1] and 35 nM in the test on SK-OV-3.

(Values after ChEMBL document CHEMBL3091321, “Design, synthesis and cytotoxicity of novel 3'-N-alkoxycarbonyl docetaxel analogs” (Bioorg Med Chem Lett, 2013).)
